Compounds with a hit are over-represented: about 1.4% of the library has one in this group of screens.
PfGluPho inh = PfG6PD (Plasmodium falciparum) enzyme inhibition; hit rate 0.78% among 350,000; AID 504690; inhibition, % at 20 µM; PfGluPho enzyme, NADPH resazurin-diaphorase fluorescence;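 active = inhibition reaching at least a set limit at 20 µM in the primary screen, cut at about 59% in these data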;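 note: 0% = DMSO wells with substrate and 100% = DMSO wells lacking glucose-6-phosphate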
iPSC survival up = increases survival of single human iPS cells; hiPSC single-cell survival, ATPlite luminescence; 100% = ROCK inhibitor wells, 0% = DMSO; survival enhancement, % at 20 µM; hit rate 0.044% among 360,000; in the data active = survival enhancement above about 18%;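 note: cells exposed to compounds for 16 hours before the ATP read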
APOBEC3A inh = human APOBEC3A DNA deaminase inhibition; recombinant A3A, FAM/TAMRA ssDNA deamination fluorescence; inhibition, % at 20 µM; hit rate 0.41% among 330,000; AID 493011;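 active = at least 40% inhibition at 20 µM here, with at most 30% in a related deaminase screen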;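 note: plate controls were A3A with DMSO for no effect and wells lacking A3A enzyme for full effect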
Target sequence (P31941 whole entry, looked up): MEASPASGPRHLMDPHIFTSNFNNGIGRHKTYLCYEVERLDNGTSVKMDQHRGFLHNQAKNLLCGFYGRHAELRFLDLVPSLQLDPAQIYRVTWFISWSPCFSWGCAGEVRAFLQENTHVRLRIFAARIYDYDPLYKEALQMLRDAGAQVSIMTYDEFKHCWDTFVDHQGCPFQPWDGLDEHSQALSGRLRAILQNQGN
A3G deaminase = inhibitors of human APOBEC3G DNA deaminase. Q9HC16. recombinant A3G, ssDNA deamination FAM/TAMRA fluorescence. inhibition, % at 20 µM. hit rate 0.28% among 330,000. AID 493012;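 active = inhibition of at least 40% at 20 µM, with no more than 30% in the related APOBEC3A deaminase screen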;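 note: plate controls were DMSO wells with A3G for no effect and wells lacking A3G enzyme for full effect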
HKDC1 inh = blocks human hexokinase HKDC1 activity; Q2TB90; recombinant HKDC1, G6PDH/diaphorase resazurin coupled fluorescence; inhibition, % at 20 µM; hit rate 0.16% among 340,000; AID 493160;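 active = inhibition above about 35% when tested at 20 µM, limit read from the data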;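 note: plate controls were DMSO wells with enzyme for no effect and DMSO wells lacking enzyme for full effect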
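Material: recombinant HKDC1 hexokinase; Amount: HKDC1 at 5 µg/mL; Medium: Tris pH 8.0 buffer with MgCl2, Tween-20, BSA, BME; Schedule: 90 min reaction incubation at room temperature, dark; Technique: coupled resazurin fluorescence, excitation 525 nm, emission 613 nm.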
PfGluPho conf = confirmation of Plasmodium falciparum G6PD inhibitors | shares compounds with PfGluPho inh | recombinant PfGluPho, NADPH-diaphorase-resazurin fluorescence | inhibition, % at 20 µM | hit rate 34% among 2,400 | AID 504753;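 active = inhibition of at least 50% at 20 µM in any single replicate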;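 note: 0% = DMSO with substrate and 100% = DMSO lacking glucose-6-phosphate substrate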
Diaph ctr 10uM = counter-screen for P. falciparum G6PD inhibitors: diaphorase inhibitors, oxidizers; inhibition, % at 20 µM; hit rate 39% among 820; diaphorase-coupled resazurin reduction, fluorescence, NADPH 10 uM; shares compounds with PfGluPho inh;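 active = average inhibition reaching 50% or more with the compound at 20 µM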;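 note: resorufin red fluorescence formed as diaphorase reduces resazurin using NADPH; 0% = DMSO with enzyme and 100% = DMSO without enzyme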
Diaph ctr 30uM = inhibits diaphorase or oxidizes, flagging false PfG6PD hits; inhibition, % at 20 µM; Diaphorase/resazurin coupled assay, resorufin fluorescence, 30 uM NADPH; shares compounds with PfGluPho inh; hit rate 29% among 820;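 active = inhibition averaging 50% or more, tested at 20 µM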;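 note: 0% = DMSO with enzyme and 100% = DMSO wells lacking diaphorase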
* marks the source's active call; other numbers are inactive results; x = no result shown.

SMILES	PfGluPho inh	iPSC survival up	APOBEC3A inh	A3G deaminase	HKDC1 inh	PfGluPho conf	others
Cc1ccc(-c2c(C(=O)N/N=C/c3cccs3)nnn2-c2nonc2N)cc1	81*	0	2	-2	3	69*	Diaph ctr 10uM=61*;Diaph ctr 30uM=48
N#Cc1c(-c2ccco2)c2c([nH]c1=S)CCCC2	71*	0	32	43	4	34
COc1ccccc1-n1c(SCC(=O)NCc2ccc3c(c2)OCO3)nc2cc([N+](=O)[O-])ccc21	95*	-2	0	-2	-9	48
Cc1ccc(Cc2c(-c3ccc(Br)cc3)nc3ccc(Br)cn23)cc1	67*	-1	x	x	x	-9
COc1cc(CNn2c(C)n[nH]c2=S)cc(Br)c1OCc1ccc(F)cc1	70*	1	-3	-14	17	33
c1ccc(-c2nnc(N3CCN(c4ccccc4)CC3)nc2-c2ccccc2)cc1	17	0	-1	-4	-1	x
Cc1ccc(N)cc1O	65*	-1	-2	-1	18	37
Cc1ccc(Cl)cc1N1CCN(C(=S)NCCc2ccccc2)CC1	2	3	-3	-1	-2	x
Cc1nn(CC(=O)N2CCN(c3ccccn3)CC2)c(=O)c2cc3sccc3n12	-4	0	-3	-5	-3	x
CC1N(C)c2cccc3cccc(c23)N1C	69*	1	-1	7	19	53*	Diaph ctr 10uM=1;Diaph ctr 30uM=2
COc1cc(CNc2ccc3[nH]c(=O)[nH]c3c2)ccc1OCc1ccc(F)cc1	66*	-1	3	0	15	39
CC1=C(C(=O)N(C)C)CC(CC(=O)NC2CCCCC2)C(=O)N1Cc1ccc(F)cc1 (stereo not drawn)	x	-2	x	x	x	x
Cc1ccc(S(=O)(=O)N2CCCCC2)cc1C(=O)OC(C)C(=O)NC1CCCCC1C (stereo not drawn)	9	-1	0	7	-3	x
O=C(CCc1ccc(O)c(O)c1)N/N=C/c1cc2c(cc1[N+](=O)[O-])OCO2	68*	0	3	10	17	65*	Diaph ctr 10uM=33;Diaph ctr 30uM=17
COc1ccccc1C(=O)N=c1sc2c(C)ccc(OC)c2n1C	63*	0	4	-1	2	10
CCN(CC)c1nc(N)nc(NS(=O)(=O)c2ccc(Cl)cc2)n1	67*	0	-2	-4	5	57*	Diaph ctr 10uM=54*;Diaph ctr 30uM=42
O=C(CCC(=O)Nc1ccc(Cl)cc1Cl)N/N=C/c1ccc([N+](=O)[O-])o1	62*	-1	-2	-2	0	45
Cc1ccc(O)c(N)c1	44	-1	-3	-6	0	x
C/C(=N\NC(=O)c1cc(-c2cccc(OC(C)C)c2)nc2ccccc12)c1cccnc1	14	0	-1	-8	4	x
O=C(O)c1ccc(NC2=C/C(=N/S(=O)(=O)c3cccs3)c3ccccc3C2=O)cc1	106*	-3	x	x	x	101*	Diaph ctr 10uM=85*;Diaph ctr 30uM=84*
O=C1C(Cc2ccccc2)SC(=Nc2ccccc2)N1c1ccccc1 (stereo not drawn)	7	-1	-1	-6	8	x
Nc1ccc(-c2nc3ccccc3o2)cc1	-1	-1	10	-7	-1	x
CCC(=O)Nc1ccc(C2=Nn3c(nnc3C(C)C)SC2)cc1	37	1	4	-1	-5	x
S=c1[nH]nc(-c2cccnc2)n1/N=C/C=C/c1ccco1	24	2	52	73	-8	x
CC1(C(=O)NCc2cccs2)CCN1CCc1ccccc1 (stereo not drawn)	x	1	x	x	x	x
CCOc1ccc(/C=N/NC(=O)C2CCCC2)c(OCC)c1	-10	0	8	0	1	x
O=C(Nc1ccc2c(c1)OCCO2)c1cc2ccccc2o1	72*	-3	-1	-4	-9	28

Screens deposited in PubChem by Sanford-Burnham Center for Chemical Genomics.
